Screening results as filed in PubChem BioAssay.
Compounds with a hit are over-represented: about 2.2% of the library has one in this group of screens.
b-catenin transl: modulators of beta-catenin nuclear translocation. 190,000 compounds, 0.3% hits. nuclear translocation activity, % at 5 µM. HeLa beta-catenin nuclear translocation, immunofluorescence imaging;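 active = nuclear translocation activity above 50% at 5 µM, with a well cell count of 50 or more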;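 also: per-cell ratio of nuclear to cytoplasmic median beta-catenin stain intensity; plate controls were DMSO negative control for no effect and GSK-3 inhibitor IX positive control for full effect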
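Signal – beta-catenin immunofluorescence imaging with DAPI · Test system – human HeLa cell line · Dosing – 5 µM primary single dose, 0.1% DMSO, 0.02–20 µM confirmation series · Measure – % activation, nuclear-to-cytoplasmic median beta-catenin signal ratio per cell · Incubation – 24 h compound exposure at 37°C, 5% CO2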
IEC-6 cytotox: IEC-6 cytotoxicity, counter-screen for KLF5 inhibitors | inhibition, % at 5 µM | 290,000 compounds, 0.78% hits | luminescence viability; in the data active = inhibition above about 22%;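 also: 0% = plate median of test compound wells and 100% = cytotoxic reference compound wells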
Ba/F3 V617F tox: lowers viability of Ba/F3 cells expressing EpoR and JAK2V617F; ATP luminescence; inhibition, % at 5.6 µM; 220,000 compounds, 1.1% hits; AID 1446;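 active = inhibition above the campaign mean plus 3 SD over all tested compounds, cut at about 24% in these data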;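 also: cytokine-independent growth of Ba/F3 cells driven by EpoR plus mutant JAK2; 0% = DMSO-treated cells and 100% = JAK inhibitor I control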
BaF3 tox: reduces parental Ba/F3 cell viability, JAK2V617F counter-screen; 220,000 compounds, 1.1% hits; inhibition, % at 5.6 µM; CellTiter-Glo ATP luminescence;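 active = inhibition above a per-campaign cutoff, the mean inhibition of all tested compounds plus 3 SD, cut at about 27% in these data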;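 also: 0% = DMSO wells and 100% = JAK Inhibitor I control wells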
MT stabilizer: stabilizes microtubules in HeLa cells; HeLa tubulin immunostaining HCS, 24 h; share of cells brighter than vehicle mean+2SD; 200,000 compounds, 0.83% hits; % tubulin-high responders, % at 10 µM;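 active = plate Z-score above 3 for both tubulin-high and condensed-nucleus cell shares, with cell loss under 80%, at 10 µM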;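 also: anti alpha tubulin signal scored within the nucleus-defined area of each cell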
APP 5UTR inh: APP translation inhibition. SH-SY5Y APP 5'UTR-luciferase reporter, luminescence. inhibition, % at 2 µM. 190,000 compounds, 0.82% hits;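 active = inhibition above a set limit, derived from the sample mean plus 3 SD, cut at about 45% in these data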
The depositor's hits bear a star; x = no result shown.

SMILES	b-catenin transl	IEC-6 cytotox	Ba/F3 V617F tox	BaF3 tox	MT stabilizer	APP 5UTR inh
Clc1ccc(-c2cn(-c3ccccc3)c3[n+]2CCS3)cc1	3	-2	54*	78*	3	-12
Cc1[nH]c2c(C)cccc2c(=O)c1CN1CCCCCC1	x	0	x	x	x	x
CCN(C(=O)COC(=O)/C=C/c1ccccc1)C1CCCCC1	4	-2	-4	-1	4	8
CCOc1ccc(/C=N/OCC(=O)Nc2ccc(OCc3ccccc3)cc2)cc1OC	-2	-4	0	6	2	9
O=C1c2ccccc2C(=O)N1CC1=NCCc2ccccc21	-4	0	15	42*	5	15
Cc1ccc(N2CC(C(=O)Nc3ccccc3N3CCCC3)CC2=O)cc1 (centres undefined)	x	-4	x	x	x	x
CCOC(=O)C1CCCN(Cc2cc(=O)oc3cc(C)c(C)cc23)C1 (centres undefined)	-3	-1	2	82*	2	9
O=C(CCC(=O)N1CCCCCC1)NCc1ccc(F)cc1	x	-2	x	x	x	x
Cc1cc(NC(=O)CCS(=O)(=O)c2nc(-c3ccccc3)cc(C(F)(F)F)n2)no1	-4	x	x	x	x	x
O=C(O)CCC(=O)NNc1nc2ccccc2nc1-c1ccccc1	-2	0	1	90*	3	-8
CCn1nc(C(=O)N2CCc3ccccc3C2)c2ccccc2c1=O	0	1	-2	-3	16*	17
O=C(O)Cc1sc(NC2CCCCC2)nc1-c1ccc(Cl)cc1	x	3	x	x	x	x
O=C(Nc1ccc2oc(-c3cccnc3)nc2c1)c1ccc(Br)o1	1	1	-2	2	3	0
Cc1ccc(C(OCC(O)CN2CCCCC2)c2ccccc2)cc1 (centres undefined)	x	0	x	x	x	x
Cc1ccc(/C=C2\CCC3=C2OC(N)=C(C#N)C3c2ccc(C)cc2)cc1 (centres undefined)	-1	-11	-4	1	12	47*
CC(=NCCc1c(C)[nH]c2ccc(OC(F)(F)F)cc12)C1=C(O)CC(c2ccccc2)CC1=O (centres undefined)	2	-5	-5	2	13*	23
Cc1ccc(-c2cnn(-c3ccccc3)c2N)cc1	x	10	x	x	x	x
Cc1cc(/C=N/NC(N)=S)c(C)n1-c1ccc(Br)cc1	0	6	10	14	3	-22
CC(C)[C@@H]1CC[C@@H](C)C[C@H]1OC(=O)C[n+]1cc(-c2ccc(Cl)cc2)n2c1CCCCC2	0	-3	98*	85*	x	x
CCn1ncc(Br)c1C(=O)Nc1ccc(F)cc1F	2	8	3	7	2	5
Fc1ccccc1COc1ccc2ccccc2c1CNc1nn[nH]n1	-4	-2	-2	4	18*	-9
CCOc1ccc2c(c1)c(N=NC(=N)N)c(O)n2C	5	13	44*	69*	8	-2
COc1ccc(NS(=O)(=O)c2cc(NC(=O)c3ccco3)ccc2N2CCCC2)cc1	2	19	2	7	15*	1
CCCCN(CC)S(=O)(=O)c1ccc(C(=O)Nc2nnc(CSC)o2)cc1	0	46*	-1	42*	4	-12
Cc1ccc(NC(=S)N2CCN(C(=O)C3CCCO3)CC2)cc1 (centres undefined)	0	9	3	3	2	8
SMILES	b-catenin transl	IEC-6 cytotox	Ba/F3 V617F tox	BaF3 tox	MT stabilizer	APP 5UTR inh
CC1=CN2C(=N)/C(=C/c3ccc([N+](=O)[O-])o3)C(=O)N=C2S1	-2	-21	2	7	6	48*
CCOC(=O)C1=C(C)C2C3C(=O)N(c4cc(C)ccc4C)C(=O)C3C1(C)C1C(=O)N(c3cc(C)ccc3C)C(=O)C21 (centres undefined)	-1	2	1	10	7	75*
Cc1nnsc1S(=O)c1ccccc1Cl (centres undefined)	x	0	x	x	x	x
N#CC(c1ccc(Cl)cc1)c1cccc(Cl)n1 (centres undefined)	2	-3	-3	48*	4	28
CCCC(=O)NC(c1cccs1)c1cc([N+](=O)[O-])c2cccnc2c1O (centres undefined)	x	-1	-3	4	1	5
Cc1ccc(OCC(=O)Nc2c3c(nn2C(C)(C)C)CS(=O)(=O)C3)cc1	x	-10	x	x	x	x
COc1cc2c(cc1OC)C(C)N(C(=O)c1cccs1)CC2 (centres undefined)	0	-1	1	7	24*	2
CCOC(=O)C1C(=O)NC(c2ccccc2)=NC1c1ccc(F)cc1 (centres undefined)	x	6	-4	0	2	-3
c1ccc(-c2ccccc2OCCOCCN2CCc3ccccc3C2)cc1	1	7	-3	47*	2	-12
N#C/C(=N\Nc1cccc(C(F)(F)F)c1)C(=O)c1ccsc1	6	16	18	32*	x	x
COc1ccc(/C=C2/SC(=S)N(CCC(=O)O)C2=O)cc1	0	-6	-2	-2	3	50*
CC(CCc1ccccc1)NC(=O)C1CCN(S(=O)(=O)N2CCOCC2)CC1 (centres undefined)	0	-4	-4	91*	3	-1
COc1ccc(OC)c(C(c2c(O)nc(SC)[nH]c2=O)c2c(O)nc(SC)[nH]c2=O)c1	x	-4	x	x	x	x
Cc1ccc(NC(=O)CSc2nc3ccccc3c3nc4ccccc4n23)cc1	148*	11	1	3	33*	51*
CCc1ccc(NC(=O)C(NS(=O)(=O)c2ccc3c(c2)CCN3C(C)=O)C(C)C)cc1 (centres undefined)	x	-4	x	x	x	x
CCc1ccc(-c2nc(CSCC(=O)NCc3ccco3)c(C)o2)cc1	-1	0	2	5	3	47*
COc1ccc(S(=O)(=O)Cc2ccc(C(=O)N3CCN(c4cccc(C)c4C)CC3)o2)cc1	1	2	1	5	22*	-14
Cc1ccccc1C(=O)Nc1cccc(N)c1	x	4	0	4	2	56*
CC(C)C(NC(=O)c1ccc(Cl)cc1)C(=O)NCC1CCCO1 (centres undefined)	x	-1	x	x	x	x
NS(=O)(=O)c1ccc(CNC(=S)NC2CCCC2)cc1	0	3	-2	6	2	-7
NSc1nc(N)c2nc(-c3ccccc3)c(-c3ccccc3)nc2n1	3	1	2	11	4	3
COc1ccc(CCN2CC(C(=O)NCc3nc4ccccc4n3C)CCC2=O)cc1 (centres undefined)	x	-4	x	x	x	x
O=[N+]([O-])c1ccc(Nc2ccccn2)c([N+](=O)[O-])c1	-1	-2	29*	49*	2	-2
Cc1ccc(Nc2cc(C(=O)NCCCN3CCOCC3)c3ccccc3n2)cc1C	x	7	x	x	x	x
N#CC(c1ccc(Cl)cc1)c1ccc2c(C(F)(F)F)cc(C(F)(F)F)nc2n1 (centres undefined)	x	11	3	4	4	-4
O=C(CCc1nc2ccccc2c(=O)[nH]1)N1CCN(S(=O)(=O)c2cccc(F)c2)CC1	x	-1	x	x	x	x
CN1/C(=C\C=C2/SC(=S)NC2=O)C(C)(C)c2ccccc21	15	1	65*	81*	19	-2
